Compound activity deposited in PubChem by The Scripps Research Institute Molecular Screening Center.
Compounds with a hit are over-represented: about 2.4% of the library has one in this group of screens.
VIM-2 inh – VIM-2 metallo-beta-lactamase inhibitors, primary screen, biochemical, epi-absorbance readout, Pseudomonas aeruginosa enzyme. purified VIM-2, nitrocefin hydrolysis, epi-absorbance fluorescence. inhibition, % at 5.6 µM. actives 0.89% (n = 290,000);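 active means inhibition above the mean of all tested compounds plus 3 SD, cutoff set per screening run, cut at about 7.5% in these data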;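 further: red hydrolysis product quenches plate fluorescence so inhibitors raise well fluorescence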
PfM18AAP inh – PfM18AAP inhibitors, malaria aminopeptidase, primary screen, biochemical, QFRET, recombinant enzyme | AID 1822, 2009 | actives 1.2% (n = 290,000) | inhibition, % at 7.35 µM | H-Glu-NHMec fluorogenic cleavage;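 active means inhibition above the campaign mean inhibition over all tested compounds plus 3 SD, cut at about 28% in these data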
HGIII-sPLA2 inh – human group III sPLA2 inhibitors, primary screen, biochemical, QFRET, BODIPY PC-A2 liposome substrate | QFRET BODIPY PC-A2 liposome hydrolysis, fluorescence | inhibition, % at 12.2 µM | Group 3 secretory phospholipase A2 (Homo sapiens), Q9NZ20 | AID 743126, 2013 | actives 0.56% (n = 370,000);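 active means inhibition above mean plus 3 SD of compounds lying within the high and low control bounds, cut at about 19% in these data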
Target sequence (Q9NZ20 whole entry, looked up): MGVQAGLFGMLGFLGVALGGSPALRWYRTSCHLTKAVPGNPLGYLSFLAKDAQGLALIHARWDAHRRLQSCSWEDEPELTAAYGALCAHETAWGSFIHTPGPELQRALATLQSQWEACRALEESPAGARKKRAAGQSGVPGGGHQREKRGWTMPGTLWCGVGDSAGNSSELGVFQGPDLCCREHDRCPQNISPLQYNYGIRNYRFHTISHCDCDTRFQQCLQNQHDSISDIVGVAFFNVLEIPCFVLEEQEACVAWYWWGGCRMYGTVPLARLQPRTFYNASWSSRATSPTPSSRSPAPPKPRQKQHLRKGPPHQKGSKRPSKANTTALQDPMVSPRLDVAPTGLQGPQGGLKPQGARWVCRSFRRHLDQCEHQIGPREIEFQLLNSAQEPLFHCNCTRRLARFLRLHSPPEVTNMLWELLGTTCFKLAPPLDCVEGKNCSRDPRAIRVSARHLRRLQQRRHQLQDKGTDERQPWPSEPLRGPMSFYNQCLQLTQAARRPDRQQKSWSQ
IMP-1 inh – IMP-1 metallo-beta-lactamase inhibitors, primary screen, biochemical, epi-absorbance readout, Pseudomonas aeruginosa enzyme | metallo-beta-lactamase IMP-1 (Pseudomonas aeruginosa) | purified IMP-1, nitrocefin hydrolysis, epi-absorbance fluorescence | inhibition, % at 5.6 µM | actives 0.45% (n = 290,000) | AID 1556, 2009;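 active means inhibition above the mean plus 3 SD of all compounds in the same screening run, cut at about 4.5% in these data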
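System: purified IMP-1 / Input: IMP-1 dispensed at 0.2 nM / Medium: 50 mM HEPES pH 7.1, 50 µM ZnSO4, 0.05% Brij 35 / Timing: 15 min enzyme–compound preincubation, then 25 min nitrocefin reaction, 25 °C / Technique: plate fluorescence quenching by hydrolysis product, ex 480/em 530 nm / Repeats: singlicate testing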
sPLA2 confirm – human group III sPLA2 inhibitors, confirmation, biochemical, QFRET, triplicate; actives 34% (n = 2,000); AID 743280, 2014; inhibition, % at 12.2 µM; shares compounds with HGIII-sPLA2 inh; recombinant hGIII-sPLA2, BODIPY PC-A2 QFRET fluorescence;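 active means mean inhibition across triplicates above the hit cutoff set in the earlier primary screen, cut at about 19% in these data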
535nm interf – 535nm fluorescence optical interference, confirmation, artefact control for HGIII-sPLA2 inhibitor project, biochemical, QFRET | actives 8.5% (n = 2,000) | shares compounds with HGIII-sPLA2 inh | AID 743282, 2014 | BODIPY FL product fluorescence interference | inhibition, % at 12.2 µM;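 active means average inhibition above the solvent-only control mean plus 3 SD, cut at about 6% in these data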
BODIPY interf DR – 535nm fluorescence optical interference, dose response, artefact control for HGIII-sPLA2 inhibitor project, biochemical, QFRET; BODIPY FL product fluorescence interference, cell-free; IC50, µM; 240 tested, under 10 active; shares compounds with HGIII-sPLA2 inh;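 active means IC50 at or below 10 µM; inactive means IC50 above 10 µM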
Of the large screens only hits and unclear results are named; the others gave an inactive call (follow-up assays come after a bar, where shown).

CCOP(=O)(OCC)C1(O)C(=O)Nc2ccccc21 (stereo unspecified)	none
CCc1ccc(/C=C(/C#N)C(N)=S)cc1	HGIII-sPLA2 inh 24 | sPLA2 confirm 29 | 535nm interf inactive | BODIPY interf DR inactive
c1cnc(N2CCNCC2)nc1	none
CCOP(=O)(OCC)C1(C(=O)O)CCCC1	HGIII-sPLA2 inh 24 | sPLA2 confirm inactive | 535nm interf inactive
c1ccc(Cc2cnc(N3CCNCC3)nc2)cc1	HGIII-sPLA2 inh 25 (no result: VIM-2 inh, PfM18AAP inh, IMP-1 inh) | sPLA2 confirm inactive | 535nm interf inactive
Cc1c(N=Nc2c(O)n(C)c(=O)n(C)c2=O)c(=O)n(-c2ccccc2)n1C	HGIII-sPLA2 inh 19 | sPLA2 confirm inactive | 535nm interf inactive
Cc1ccc(CN2C3CCCC2CC(NC(=S)NCc2ccccc2)C3)cc1 (stereo unspecified)	none
CC(Cc1ccccc1)NCCC(=O)NC(C)Cc1ccccc1 (stereo unspecified)	none
Clc1cccc(N2CCNCC2)c1Cl	HGIII-sPLA2 inh 25 | sPLA2 confirm inactive | 535nm interf inactive
CCCCSC1=NN1c1nc(N)nc(C)c1CC	none
